Eight molecules from ChEMBL document CHEMBL1131082, “Discovery and preliminary SAR studies of a novel, nonsteroidal progesterone receptor antagonist pharmacophore” (J Med Chem, 1998) can be followed below.

Structures are written as SMILES.

In test [1] the target is T1, Progesterone receptor (Homo sapiens, UniProt P06401).
T1 sequence (P06401 whole entry): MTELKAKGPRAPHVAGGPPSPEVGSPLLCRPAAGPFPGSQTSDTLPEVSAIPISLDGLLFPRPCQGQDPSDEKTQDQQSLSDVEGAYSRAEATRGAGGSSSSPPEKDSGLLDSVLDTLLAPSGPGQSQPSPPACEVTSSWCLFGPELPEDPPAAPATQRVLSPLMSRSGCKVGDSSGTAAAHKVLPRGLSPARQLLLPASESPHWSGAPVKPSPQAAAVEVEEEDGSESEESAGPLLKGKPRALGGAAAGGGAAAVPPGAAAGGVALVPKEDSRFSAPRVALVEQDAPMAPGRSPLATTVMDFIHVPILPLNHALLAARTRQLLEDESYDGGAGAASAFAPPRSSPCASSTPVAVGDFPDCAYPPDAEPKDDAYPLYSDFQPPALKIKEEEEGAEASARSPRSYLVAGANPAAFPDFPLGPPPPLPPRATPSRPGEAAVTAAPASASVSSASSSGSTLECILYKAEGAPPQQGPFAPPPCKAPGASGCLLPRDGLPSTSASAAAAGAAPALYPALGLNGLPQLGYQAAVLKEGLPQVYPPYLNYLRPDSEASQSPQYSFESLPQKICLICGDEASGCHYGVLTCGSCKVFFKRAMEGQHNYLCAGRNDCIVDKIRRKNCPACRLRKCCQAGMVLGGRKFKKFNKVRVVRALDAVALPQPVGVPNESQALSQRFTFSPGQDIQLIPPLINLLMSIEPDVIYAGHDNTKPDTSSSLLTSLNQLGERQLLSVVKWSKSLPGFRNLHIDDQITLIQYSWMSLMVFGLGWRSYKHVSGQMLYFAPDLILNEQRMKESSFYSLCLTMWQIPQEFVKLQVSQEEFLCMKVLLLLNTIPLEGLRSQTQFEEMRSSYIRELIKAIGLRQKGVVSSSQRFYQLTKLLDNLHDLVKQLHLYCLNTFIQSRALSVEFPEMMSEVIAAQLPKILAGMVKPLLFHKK
The test can be described thus: Binding affinity against Baculovirus-Expressed hPR-A.

The target of test [2] is T1, Progesterone receptor. Briefly: In vitro antagonist activity against human progesterone receptor isoform B(hPR-B) in mammalian(CV-1) cells. It is filed as functional, cell-based.
For test [3], the target named is T2, Mineralocorticoid receptor (Homo sapiens) (UniProt P08235).
T2 sequence (whole entry): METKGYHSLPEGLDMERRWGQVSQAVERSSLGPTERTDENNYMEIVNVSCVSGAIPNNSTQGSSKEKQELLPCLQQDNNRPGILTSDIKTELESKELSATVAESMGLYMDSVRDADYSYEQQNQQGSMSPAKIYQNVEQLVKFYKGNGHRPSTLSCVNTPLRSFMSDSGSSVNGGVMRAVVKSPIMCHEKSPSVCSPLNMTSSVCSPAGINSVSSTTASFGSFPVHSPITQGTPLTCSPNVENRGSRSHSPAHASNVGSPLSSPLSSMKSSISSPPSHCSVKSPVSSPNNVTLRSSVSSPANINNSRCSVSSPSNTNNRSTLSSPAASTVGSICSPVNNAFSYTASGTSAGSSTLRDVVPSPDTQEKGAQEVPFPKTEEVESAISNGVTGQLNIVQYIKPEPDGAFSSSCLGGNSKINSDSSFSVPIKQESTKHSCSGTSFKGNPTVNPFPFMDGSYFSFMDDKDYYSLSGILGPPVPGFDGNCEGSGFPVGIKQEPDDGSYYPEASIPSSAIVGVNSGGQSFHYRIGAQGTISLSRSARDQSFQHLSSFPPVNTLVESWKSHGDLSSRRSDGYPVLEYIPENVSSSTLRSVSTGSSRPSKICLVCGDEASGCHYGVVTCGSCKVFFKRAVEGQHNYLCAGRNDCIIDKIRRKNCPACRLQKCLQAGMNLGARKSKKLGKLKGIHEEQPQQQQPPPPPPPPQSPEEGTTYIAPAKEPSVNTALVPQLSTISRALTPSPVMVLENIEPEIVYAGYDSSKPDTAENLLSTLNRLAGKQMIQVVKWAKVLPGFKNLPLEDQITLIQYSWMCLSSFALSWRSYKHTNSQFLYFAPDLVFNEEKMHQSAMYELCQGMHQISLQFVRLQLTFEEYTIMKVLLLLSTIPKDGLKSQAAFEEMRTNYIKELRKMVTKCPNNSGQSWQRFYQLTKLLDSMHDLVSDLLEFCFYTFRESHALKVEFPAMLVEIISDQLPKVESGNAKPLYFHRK
Briefly: Antagonist activity against Mineralocorticoid receptor. It is filed as functional. The method, boiled down:
(§1)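 hMR antagonist cotransfection assay run with an EC50 concentration of aldosterone as agonist. Potency is the IC50. Efficacy is % of maximal inhibition. Values are the mean ± SEM of at least two independent experiments, or one experiment where marked.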

Test [4] has as its target Estrogen receptor (Homo sapiens) (UniProt Q92731+P03372).
The target in test [5] is T3, Glucocorticoid receptor (Homo sapiens) (UniProt P04150).
T3 sequence (whole entry): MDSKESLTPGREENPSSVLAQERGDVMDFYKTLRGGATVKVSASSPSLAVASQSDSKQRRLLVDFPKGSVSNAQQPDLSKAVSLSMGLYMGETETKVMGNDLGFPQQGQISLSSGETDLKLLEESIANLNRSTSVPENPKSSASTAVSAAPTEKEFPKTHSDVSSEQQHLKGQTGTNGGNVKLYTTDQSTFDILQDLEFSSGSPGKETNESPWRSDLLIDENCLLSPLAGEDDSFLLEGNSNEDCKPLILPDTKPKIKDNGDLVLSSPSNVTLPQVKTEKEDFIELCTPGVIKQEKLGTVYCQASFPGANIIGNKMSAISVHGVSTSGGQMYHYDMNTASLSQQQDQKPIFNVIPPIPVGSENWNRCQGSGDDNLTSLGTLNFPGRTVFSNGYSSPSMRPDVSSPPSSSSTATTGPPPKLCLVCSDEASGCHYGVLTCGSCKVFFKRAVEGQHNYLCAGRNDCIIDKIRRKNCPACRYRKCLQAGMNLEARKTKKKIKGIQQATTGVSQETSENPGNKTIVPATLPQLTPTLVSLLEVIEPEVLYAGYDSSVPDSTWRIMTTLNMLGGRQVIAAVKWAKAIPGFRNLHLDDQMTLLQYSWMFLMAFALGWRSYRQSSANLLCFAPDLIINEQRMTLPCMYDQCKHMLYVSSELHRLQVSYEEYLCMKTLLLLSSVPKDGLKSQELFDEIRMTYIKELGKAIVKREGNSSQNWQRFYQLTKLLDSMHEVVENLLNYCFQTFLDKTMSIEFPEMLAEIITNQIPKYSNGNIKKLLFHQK

Test [6] addresses T4, Androgen receptor (Homo sapiens) (UniProt P10275).
T4 sequence (whole entry): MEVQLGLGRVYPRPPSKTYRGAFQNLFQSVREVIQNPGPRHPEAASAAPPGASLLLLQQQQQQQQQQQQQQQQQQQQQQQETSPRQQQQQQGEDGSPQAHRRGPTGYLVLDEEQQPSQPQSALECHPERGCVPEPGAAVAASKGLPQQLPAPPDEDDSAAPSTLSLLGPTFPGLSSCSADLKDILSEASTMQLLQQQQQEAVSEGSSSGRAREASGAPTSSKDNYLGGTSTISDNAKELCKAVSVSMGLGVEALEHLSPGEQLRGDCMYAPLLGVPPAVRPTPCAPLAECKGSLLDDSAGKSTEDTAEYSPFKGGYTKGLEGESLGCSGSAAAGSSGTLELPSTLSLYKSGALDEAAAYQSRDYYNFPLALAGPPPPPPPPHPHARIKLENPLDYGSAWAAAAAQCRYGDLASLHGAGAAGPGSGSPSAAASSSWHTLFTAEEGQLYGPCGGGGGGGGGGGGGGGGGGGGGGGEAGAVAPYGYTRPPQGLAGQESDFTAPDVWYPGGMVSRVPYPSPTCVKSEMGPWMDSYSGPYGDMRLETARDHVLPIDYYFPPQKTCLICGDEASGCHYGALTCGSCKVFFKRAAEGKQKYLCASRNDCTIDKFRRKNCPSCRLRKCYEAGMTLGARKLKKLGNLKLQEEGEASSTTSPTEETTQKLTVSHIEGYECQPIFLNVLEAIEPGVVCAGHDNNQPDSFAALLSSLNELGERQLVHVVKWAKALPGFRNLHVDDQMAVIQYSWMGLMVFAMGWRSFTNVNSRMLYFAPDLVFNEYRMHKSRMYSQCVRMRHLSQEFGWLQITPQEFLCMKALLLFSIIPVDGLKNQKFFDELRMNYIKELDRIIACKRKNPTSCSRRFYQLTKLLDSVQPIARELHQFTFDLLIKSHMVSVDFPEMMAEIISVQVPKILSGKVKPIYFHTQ

Test [7] has as its target T2, Mineralocorticoid receptor (Homo sapiens). The test can be described thus: Efficacy as percent inhibition of Mineralocorticoid receptor with aldosterone EC50. The method, boiled down:
as §1

One may read the Ki as a dissociation constant, usually derived from enzyme kinetics or from competition with a known ligand. Broadly, the IC50 is the concentration that inhibits the measured activity by half. Higher therefore signals weaker potency. `CC1=CC(C)(C)Nc2ccc(-c3ccccc3)cc21` gave a Ki on Progesterone receptor [1] of 133 nM. At Progesterone receptor [2], this molecule gave an IC50 of 783 nM.
On Progesterone receptor [1], `CC1=CC(C)(C)Nc2ccc(-c3cc(F)cc(F)c3)cc21` returned a Ki of 10 nM. On Progesterone receptor [2], this molecule showed an IC50 of 79 nM.
`CC#C[C@]1(O)CC[C@H]2[C@@H]3CCC4=CC(=O)CCC4=C3[C@@H](c3ccc(N(C)C)cc3)C[C@@]21C`: the Potency in test [3] and in test [4] was above 1000 nM throughout.
Turning to `CN(C)c1ccc([C@H]2C[C@]3(C)[C@@H](CC[C@]3(O)CCCO)[C@@H]3CCC4=CC(=O)CCC4=C32)cc1`, the Potency in test [3] is above 1000 nM; in test [5], 27 nM; in test [6], 269 nM.
Consider `CC1=CC(C)(C)Nc2ccc(-c3cc(F)cc([N+](=O)[O-])c3)cc21`, for which, on Progesterone receptor [1], the affinity, expressed as Ki, was 5 nM. In addition, inhibition at Progesterone receptor [2] was half-maximal at 70 nM (IC50).
For the molecule `CC1=CC(C)(C)Nc2ccc(-c3cc(F)cc(C#N)c3)cc21`, the Potency in test [3], in test [5] and in test [4] was above 1000 nM each time. In test [7], this molecule yielded an Efficacy of 80%.
Regarding `CC1=CC(C)(C)Nc2ccc(-c3cccc(F)c3)cc21`, the Ki at Progesterone receptor [1] came to 182 nM. The IC50 against Progesterone receptor [2] came to 750 nM.
As for `CC1=CC(C)(C)Nc2ccc(-c3cccc(C#N)c3)cc21`, the Potency in test [3] was above 1000 nM; in test [5], above 1000 nM; in test [4] it was above 1000 nM; in test [6], 227 nM. This molecule registered a Ki at Progesterone receptor [1] of 19 nM. The Efficacy in test [7] came out at 94%. At Progesterone receptor [2], this molecule came in with an IC50 of 38 nM.
